Assay results from ChEMBL document CHEMBL3352282, “Design and synthesis of novel azapeptide activators of apoptosis mediated by caspase-9 in cancer cells” (Bioorg Med Chem Lett, 2014).
Active and inactive are the calls of the source. No cut-off for these calls is given here.

Legend:
[1] = system: MDA-MB-231; experiment: Induction of cell death in serum starved human MDA-MB-231 cells at 50 uM after 16 hrs by trypan blue dye exclusion assay; assay type: functional
Procedure, shortened: (§1)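 Breast cancer line serum-starved 6 h, then exposed to compound (DMSO vehicle) for 16 h at a final 50 µM or 100 µM. Cells trypsinized, stained with Trypan blue and counted. Cell death expressed as percentage, relative to vehicle. Mean ± SEM of three independent experiments, paired comparison to DMSO control.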

[2] = system: MDA-MB-231; experiment: Induction of apoptosis in serum starved human MDA-MB-231 cells assessed as caspase-3 activation at 100 uM after 16 hrs by Western blotting method; assay type: functional, cell-based
Procedure, shortened: (§2)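 MDA-MB-231 cells serum-starved 6 h, then exposed to DMSO vehicle, etoposide, AVPI-NH₂ or analogs at one final concentration (50 or 100 µM, per line), harvested; caspase-3 and caspase-9 activation assessed by Western blotting. Quantification as mean ± SEM of three independent experiments.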

[3] = system: MDA-MB-231; experiment: Induction of apoptosis in serum starved human MDA-MB-231 cells assessed as caspase-9 activation at 100 uM after 16 hrs by Western blotting method; assay type: functional, cell-based; procedure, shortened: as §2
[4] = system: MDA-MB-231; experiment: Induction of cell death in serum starved human MDA-MB-231 cells at 100 uM after 16 hrs by trypan blue dye exclusion assay; assay type: functional; procedure, shortened: as §1
[5] = system: MDA-MB-231; experiment: Induction of apoptosis in serum starved human MDA-MB-231 cells assessed as caspase-9 activation after 16 hrs by Western blotting method; assay type: functional, cell-based; conditions: MDA-MB-231, 16 h
Procedure, shortened: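 MDA-MB-231 cells serum-starved 6 h, treated 16 h across a concentration series (about 12.5–125 µM), harvested; total and cleaved caspase-9 immunoblotted and quantified. Mean ± SEM of two independent experiments; significance versus paired DMSO condition.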

[6] = system: MDA-MB-231; experiment: Induction of apoptosis in serum starved human MDA-MB-231 cells assessed as caspase-9 activation at 50 uM after 16 hrs by Western blotting method; assay type: functional, cell-based; procedure, shortened: as §2
[7] = system: MDA-MB-231; experiment: Induction of apoptosis in serum starved human MDA-MB-231 cells assessed as caspase-3 activation at 50 uM after 16 hrs by Western blotting method; assay type: functional, cell-based; procedure, shortened: as §2

SMILES | Activity [1] | Activity [2] | Activity [3] | Activity [4] | EC50 [5] | Activity [6] | Activity [7]
C=CCN(NC(=O)[C@H](C)N)C(=O)N1CCC[C@H]1C(=O)NC(c1ccccc1)c1ccccc1 | inactive | Active | Active | 50% |  |  | 
C[C@H](N)C(=O)NNC(=O)N1CCC[C@H]1C(=O)NC(c1ccccc1)c1ccccc1 | Active | Active | Active | 50% | 73.4 µM |  | 
COc1cc([C@@H]2c3cc4c(cc3[C@@H](O[C@@H]3O[C@@H]5CO[C@@H](C)O[C@H]5[C@H](O)[C@H]3O)[C@H]3COC(=O)[C@H]23)OCO4)cc(OC)c1O [ETOPOSIDE] | 50% |  |  |  |  | inactive | Active
C[C@H](N)C(=O)NN(C)C(=O)N1CCC[C@H]1C(=O)NC(c1ccccc1)c1ccccc1 | Active | Active | Active | 50% |  |  | 
C#CCN(NC(=O)[C@H](C)N)C(=O)N1CCC[C@H]1C(=O)NC(c1ccccc1)c1ccccc1 | inactive | Active | Active | 50% |  |  | 
C[C@H](N)C(=O)NN(Cc1ccccc1)C(=O)N1CCC[C@H]1C(=O)NC(c1ccccc1)c1ccccc1 | Active | Active | Active | 50% | 50.2 µM | Active | Active
